In article PMC4372064 (ACS Chemical Neuroscience, 2014):
Entries after “also recorded” stand apart in the source; their conditions may differ. Read-outs that look alike come from different tables or passages of the source.

Legend:
mice (MES seizure model) = settings: ip, (95% CI), cited from earlier work
rat (MES seizure model) = settings: po, (95% CI), cited from earlier work
[1] = system: mice (6 Hz psychomotor seizure model); settings: ip, 32 mA, [time of peak effect, h], (95% CI); cited from earlier work
[2] = system: rats (tibial-nerve injury model); assay: Tibial-nerve injury; format: in vivo, rat
[3] = system: voltage-gated sodium channels in rat embryonic cortical neurons; assay: Whole-cell patch clamp, inactivation protocol, rat embryonic cortical neurons; format: cell-based; settings: 10 μM
[4] = system: Na+ currents in CAD cells; settings: 100 μM; cited from earlier work
[5] = molecular target: T1, sodium channels in CAD cells (Mus musculus, UniProt Q62205); settings: cited from earlier work
T1 sequence (Q62205 whole entry): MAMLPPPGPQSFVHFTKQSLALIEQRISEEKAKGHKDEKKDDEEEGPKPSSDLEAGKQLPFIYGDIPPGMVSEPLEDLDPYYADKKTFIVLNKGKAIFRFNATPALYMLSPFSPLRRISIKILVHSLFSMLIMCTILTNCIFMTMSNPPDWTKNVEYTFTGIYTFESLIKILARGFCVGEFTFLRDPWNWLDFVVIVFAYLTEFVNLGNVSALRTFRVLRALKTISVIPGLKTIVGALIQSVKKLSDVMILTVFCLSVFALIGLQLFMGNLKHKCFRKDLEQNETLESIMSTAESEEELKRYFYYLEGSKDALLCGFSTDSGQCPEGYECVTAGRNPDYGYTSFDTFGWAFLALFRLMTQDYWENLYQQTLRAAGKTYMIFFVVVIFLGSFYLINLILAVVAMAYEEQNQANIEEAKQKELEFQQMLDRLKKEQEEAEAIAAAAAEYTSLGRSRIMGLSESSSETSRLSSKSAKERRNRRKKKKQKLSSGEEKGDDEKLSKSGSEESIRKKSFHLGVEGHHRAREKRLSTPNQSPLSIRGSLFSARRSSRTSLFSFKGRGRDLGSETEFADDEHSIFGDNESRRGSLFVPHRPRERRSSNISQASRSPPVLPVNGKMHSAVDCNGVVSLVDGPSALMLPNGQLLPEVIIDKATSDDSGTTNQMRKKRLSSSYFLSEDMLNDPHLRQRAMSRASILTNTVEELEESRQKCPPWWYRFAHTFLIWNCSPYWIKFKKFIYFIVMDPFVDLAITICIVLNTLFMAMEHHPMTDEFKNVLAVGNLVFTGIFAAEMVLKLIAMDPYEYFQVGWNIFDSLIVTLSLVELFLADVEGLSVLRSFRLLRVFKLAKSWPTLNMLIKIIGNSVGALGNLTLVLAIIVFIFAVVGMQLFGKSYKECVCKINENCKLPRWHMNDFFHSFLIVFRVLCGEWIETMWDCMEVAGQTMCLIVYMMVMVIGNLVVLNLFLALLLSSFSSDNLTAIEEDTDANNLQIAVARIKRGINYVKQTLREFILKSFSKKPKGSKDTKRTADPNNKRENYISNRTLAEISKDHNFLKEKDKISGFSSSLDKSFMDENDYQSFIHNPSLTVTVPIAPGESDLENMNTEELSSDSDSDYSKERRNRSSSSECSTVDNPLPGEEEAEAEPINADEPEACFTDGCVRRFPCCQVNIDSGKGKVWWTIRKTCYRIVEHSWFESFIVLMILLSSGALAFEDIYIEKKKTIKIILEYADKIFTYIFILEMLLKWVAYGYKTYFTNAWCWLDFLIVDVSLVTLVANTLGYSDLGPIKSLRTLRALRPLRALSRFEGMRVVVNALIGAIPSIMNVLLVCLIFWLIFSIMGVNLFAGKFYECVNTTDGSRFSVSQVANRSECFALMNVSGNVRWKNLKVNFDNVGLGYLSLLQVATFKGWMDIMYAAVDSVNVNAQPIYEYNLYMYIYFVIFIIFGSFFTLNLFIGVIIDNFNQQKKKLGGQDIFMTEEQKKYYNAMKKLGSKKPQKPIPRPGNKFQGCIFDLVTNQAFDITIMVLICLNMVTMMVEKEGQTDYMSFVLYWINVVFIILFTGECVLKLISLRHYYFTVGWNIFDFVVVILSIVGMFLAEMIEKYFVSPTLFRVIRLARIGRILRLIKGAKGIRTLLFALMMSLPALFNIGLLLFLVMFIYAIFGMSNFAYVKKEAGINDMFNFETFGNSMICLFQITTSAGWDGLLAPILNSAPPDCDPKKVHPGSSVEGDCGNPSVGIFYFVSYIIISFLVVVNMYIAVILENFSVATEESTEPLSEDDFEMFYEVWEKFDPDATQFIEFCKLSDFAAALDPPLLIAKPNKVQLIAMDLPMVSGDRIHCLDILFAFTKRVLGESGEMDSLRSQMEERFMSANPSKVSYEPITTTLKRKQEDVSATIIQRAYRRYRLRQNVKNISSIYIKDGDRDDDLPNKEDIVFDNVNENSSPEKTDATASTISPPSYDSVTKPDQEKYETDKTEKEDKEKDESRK

[6] = system: voltage-gated sodium channels in rat embryonic cortical neurons; format: cell-based; settings: 10 μM
[7] = system: rat (behavioral toxicity); settings: po, h]; cited from earlier work
[8] = system: voltage-gated sodium channels in rat embryonic cortical neurons; assay: Whole-cell patch clamp, steady-state activation, rat embryonic cortical neurons; format: cell-based; settings: 10 μM
[9] = system: mice (formalin pain model); settings: 8 mg/kg; cited from earlier work
scMet seizure model = settings: cited from earlier work
[10] = system: Na+ currents in CAD cells; assay: Whole-cell patch clamp, frequency; format: cell-based, mouse; settings: 100 μM
Summary of the method: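 Whole-cell voltage clamp was done at room temperature on CAD cells (Ham's F12/DMEM, 10% FBS, 1% pen/strep, 37 °C, 5% CO2, passaged 1:5 every 3–5 days). Criteria were access resistance <3 MΩ and −P/4 leak subtraction. Cells were held at −80 mV and given 20 ms pulses to −10 mV at 10 Hz. Peak currents were compared with the first pulse against 0.1% DMSO control, with test compound at 10 or 100 μM.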

[11] = molecular target: T1, sodium channels in CAD cells; assay: Whole-cell patch clamp, steady-state fast inactivation, CAD cells; format: cell-based
Summary of the method: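 CAD cells were recorded by whole-cell clamp at room temperature, with 3 s between pulses. Steady-state fast inactivation was induced by a previously described protocol. Test compound was applied at 10 μM (10–200 μM for one compound) versus 0.1% DMSO control. Each recording was fitted to a Boltzmann function to give V1/2 and slope k, which were averaged (mean ±SEM). Cells numbered 3–7 per condition, compared by Student's t test or one-way ANOVA.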

O=C1NC(=O)C(c2ccccc2)(c2ccccc2)N1 [phenytoin]
MES, ED50 (mice (MES seizure model); [time of peak effect, h]): 9.5 mg/kg
MES, ED50 (rat (MES seizure model); [time of peak effect, h]): 30 mg/kg

COC[C@@H](NC(C)=O)C(=O)NCc1ccccc1 [(R)-2, (R)-N-benzyl 2-N-acetamido-3-methoxypropionamide]
6 Hz ED50 [1]: 10 mg/kg
reversal of tactile hypersensitivity (% of preinjury values) ([2]; TNI day 14, 10 mg/kg ip, 1 h after administration): ~72%
effect on sodium channel inactivation (in words) [3]: neither parent compound affected inactivation
reduction of Na+ currents, frequency (use)-dependence [4]: ~8.8%
effect on sodium channel fast inactivation [5]: did not
effect on steady-state fast inactivation (in words) [6]: neither (R)-2 nor (S)-3 affected fast inactivation
Tox, TD50 (behavioral toxicity) [7]: >500 [0.5] mg/kg
effect on steady-state activation of VGSCs (in words) [8]: neither 10 μM (R)-2 nor 10 μM (S)-3 affected the steady-state activation
MES, ED50 (rat (MES seizure model); [time of peak effect, h]): 3.9 mg/kg
activity in the second (inflammation) phase of the formalin model [9]: effective

C[C@H](NCc1ccc(OCc2cccc(F)c2)cc1)C(N)=O [(S)-3, (S)-2-(4′-((3″-fluoro)benzyloxy)benzyl)aminopropionamide]
scMet ED50 (scMet seizure model): 27 mg/kg
effect on mechanical/tactile hypersensitivity (in words) ([2]; TNI day 14, single ip administration, 10 mg/kg): no effect; also recorded: without effect
effect on sodium channel inactivation (in words) [3]: neither parent compound affected inactivation
inhibition of Na+ current, frequency (use)-dependence [10]: ~13%
effect on steady-state fast inactivation (in words) [6]: neither (R)-2 nor (S)-3 affected fast inactivation
effect on steady-state activation of VGSCs (in words) [8]: neither 10 μM (R)-2 nor 10 μM (S)-3 affected the steady-state activation
MES, ED50 (mice (MES seizure model)): 4.1 (3.0–5.5) mg/kg
MES, ED50 (rat (MES seizure model)): 12 (10–14) mg/kg
effect on VGSC fast inactivation [11]: promoted fast inactivation of VGSCs
hyperpolarizing shift in V1/2 of fast inactivation vs control (maximum) ([11]; 200 μM): ~21.6 mV

NC(=O)N1c2ccccc2C=Cc2ccccc21 [carbamazepine]
effect on tactile hypersensitivity (in words) ([2]; TNI, 65 mg/kg, ip): ineffective
